Screening results from PubChem.
In the library only some 3.5% were active in any assay of this set; here they are far more common.
HTRA1 inh: HTRA1 serine protease inhibitors, primary screen, biochemical, fluorescence polarization, HTS; inhibition, % at 5.96 µM; Q92743; recombinant HTRA1, FP-rhodamine activity-based probe; 340,000 compounds, 0.5% hits; in the data active = inhibition above about 36%
PRMT1 FP inh: PRMT1 methyltransferase inhibitors, primary screen, biochemical, fluorescence polarization. Protein arginine N-methyltransferase 1 (Homo sapiens), Q99873. recombinant PRMT1, activity-based probe fluorescence polarization. inhibition, % at 2.79 µM. 370,000 compounds, 1.3% hits;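 active = inhibition above about 21% made by adding two undisclosed values, limit read from the data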
TCR CD3 inh: inhibitors of human TCR-CD3 interaction, primary screen, biochemical, fluorescence, TAMRA-labeled TCR probe | 360,000 compounds, 0.37% hits | AID 651800, 2012 | inhibition, % at 9.4 µM | T-cell receptor (TCR); in the data active = inhibition above about 19%;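 note: recombinant mutant TCR 2C K166C tagged with TAMRA read by polarization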
SIAE primary: human SIAE inhibitors, primary screen, biochemical, fluorescence polarization, FP-Rh probe, 1536-well HTS | SIAE FP-Rh probe binding | Sialate O-acetylesterase (Homo sapiens), Q9HAT2 | 370,000 compounds, 0.69% hits | inhibition, % at 9.66 µM;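 active = inhibition above a cutoff: mean of compounds within the control limits plus 3 SD of those, cut at about 17% in these data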
Target sequence (Q9HAT2 whole entry, looked up): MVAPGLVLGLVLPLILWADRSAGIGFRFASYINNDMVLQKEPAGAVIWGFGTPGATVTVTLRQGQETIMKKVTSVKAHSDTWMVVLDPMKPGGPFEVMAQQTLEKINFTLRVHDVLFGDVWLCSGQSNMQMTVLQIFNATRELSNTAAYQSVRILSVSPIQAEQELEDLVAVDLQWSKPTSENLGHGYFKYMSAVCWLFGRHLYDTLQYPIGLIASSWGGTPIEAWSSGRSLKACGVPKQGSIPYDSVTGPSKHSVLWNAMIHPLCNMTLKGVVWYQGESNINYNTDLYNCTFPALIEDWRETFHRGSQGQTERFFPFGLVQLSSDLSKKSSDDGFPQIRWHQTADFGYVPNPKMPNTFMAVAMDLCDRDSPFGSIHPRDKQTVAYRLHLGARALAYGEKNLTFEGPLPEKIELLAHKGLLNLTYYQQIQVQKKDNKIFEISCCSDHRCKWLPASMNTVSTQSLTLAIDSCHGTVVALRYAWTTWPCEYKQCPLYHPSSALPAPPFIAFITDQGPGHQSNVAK
rCAG binder: binders of r(CAG) RNA repeats, primary screen, biochemical, fluorescence; r(CAG) RNA repeat, TO-PRO-1 dye displacement fluorescence; inhibition, % at 3 µM; 370,000 compounds, 1.3% hits; AID 651821, 2012;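 active = inhibition above the plate cutoff, the mean of all test compounds on that plate plus 3 SD, cut at about 35% in these data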;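 note: higher means more dye released from RNA so lower well fluorescence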
mABHD4 FP: ABHD4 inhibitors, primary screen, biochemical, fluorescence polarization, mouse; 370,000 compounds, 0.54% hits; AID 720543, 2013; inhibition, % at 8.92 µM; purified mABHD4, FP-Rh probe fluorescence polarization;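 active = inhibition exceeding the mean over every tested compound plus 3 SD, cut at about 30% in these data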
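Assay system: Wild-type mouse ABHD4 protein | Medium: HEPES pH 7.0 buffer, 150 mM NaCl, 0.01% Pluronic F-127 | Incubation: Enzyme–compound pre-incubation 45 min, then probe 60 min, both 25 °C | Technique: Fluorescence polarization with parallel and perpendicular emission, 525/598 nm | Evaluation: % inhibition of FP-Rh probe binding versus controls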
ABHD4 confirm: ABHD4 inhibitors, retest, confirmation, biochemical, fluorescence polarization, mouse; shares compounds with mABHD4 FP; purified mABHD4, FP-Rh probe fluorescence polarization; inhibition, % at 8.92 µM; 1,800 compounds, 55% hits; AID 720658, 2013;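 active = mean inhibition across replicates above the hit cutoff set in the primary screen, cut at about 30% in these data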
A number is an active result.

Screening O=C(O)c1ccc(-c2cccc([N+](=O)[O-])c2)o1 returned HTRA1 inh inactive, PRMT1 FP inh inactive, TCR CD3 inh inactive, SIAE primary inactive, rCAG binder inactive and mABHD4 FP inactive.
O=C(O)c1ccc(NCCC2=CCCCC2)c([N+](=O)[O-])c1 was read as HTRA1 inh inactive, PRMT1 FP inh inactive, TCR CD3 inh inactive, SIAE primary inactive, rCAG binder inactive, mABHD4 FP 41 and ABHD4 confirm 45.
`c1ccc2sc(NN=C3CCCCCC3)nc2c1` gave HTRA1 inh inactive, PRMT1 FP inh inactive, TCR CD3 inh inactive, SIAE primary inactive, rCAG binder inactive, mABHD4 FP 36 and ABHD4 confirm 30.
`COc1ccc(CCC(=O)OCc2csc(CC(=O)Nc3ccccc3C)n2)cc1` gave HTRA1 inh inactive, PRMT1 FP inh inactive, TCR CD3 inh inactive, SIAE primary inactive, rCAG binder inactive, mABHD4 FP 35.7 and ABHD4 confirm inactive.
`COc1ccc(Nc2ccc(C(=O)O)cc2[N+](=O)[O-])cc1` gave HTRA1 inh inactive, PRMT1 FP inh inactive, TCR CD3 inh inactive, SIAE primary inactive, rCAG binder inactive, mABHD4 FP 49.2 and ABHD4 confirm 43.1.
For N=C(N)SCc1cn(-c2ccccc2)nc1-c1ccc(Br)cc1 the results were HTRA1 inh inactive, PRMT1 FP inh inactive, TCR CD3 inh inactive, SIAE primary inactive, rCAG binder inactive, mABHD4 FP 36 and ABHD4 confirm 60.
`CCN(Cc1ccccc1)C(=O)C1CCCN(c2ncccn2)C1` (stereo not drawn) gave PRMT1 FP inh inactive, SIAE primary inactive, rCAG binder inactive and mABHD4 FP inactive.
`Cc1ccc2cc(CN(CCN3CCOCC3)Cc3nnnn3Cc3ccco3)c(=O)[nH]c2c1C` gave HTRA1 inh inactive, PRMT1 FP inh inactive, TCR CD3 inh inactive, SIAE primary inactive, rCAG binder inactive and mABHD4 FP inactive.
For COc1ccc(N=C(N)NC(=O)OCc2ccccc2)cc1 the results were PRMT1 FP inh inactive, SIAE primary inactive, rCAG binder inactive and mABHD4 FP inactive.
Screening COc1cccc(C2CC(c3cccc(NS(C)(=O)=O)c3)=NN2C(=O)c2ccccc2)c1OC (stereo not drawn) returned HTRA1 inh inactive, PRMT1 FP inh inactive, TCR CD3 inh inactive, SIAE primary inactive, rCAG binder inactive, mABHD4 FP 34 and ABHD4 confirm 31.
Screening C=CCN1C(=O)[C@H](CC(=O)NCc2ccc(OC)c(OC)c2)[C@@]2(C(=O)OCC)CCCC=C12 returned PRMT1 FP inh inactive, SIAE primary inactive, rCAG binder inactive and mABHD4 FP inactive.
`CCOC(=O)C1=C[C@@H](C(C)(C)C)N(S(=O)(=O)c2ccc(C)cc2)[C@H]1c1ccc(C#N)cc1` gave PRMT1 FP inh inactive, TCR CD3 inh inactive, SIAE primary inactive, rCAG binder inactive and mABHD4 FP inactive.
Screening COP(=O)(O)C(Cc1ccccc1)NC(=O)OCc1ccccc1 (stereo not drawn) returned PRMT1 FP inh inactive, SIAE primary inactive, rCAG binder inactive and mABHD4 FP inactive.
Screening CNCc1ccccc1Sc1cc(O)ccc1O returned HTRA1 inh inactive, PRMT1 FP inh 58, TCR CD3 inh inactive, SIAE primary inactive, rCAG binder inactive, mABHD4 FP 50 and ABHD4 confirm 63.
Screening O=C(C1CCCCC1)N1CCN(c2ccccc2F)CC1 returned HTRA1 inh inactive, PRMT1 FP inh inactive, TCR CD3 inh inactive, SIAE primary inactive, rCAG binder inactive, mABHD4 FP 45 and ABHD4 confirm inactive.
`O=C(O)c1ccc(S(=O)(=O)c2ccc3c(c2)C(=O)N(c2ccc(O)cc2)C3=O)cc1` gave HTRA1 inh inactive, PRMT1 FP inh inactive, TCR CD3 inh inactive, SIAE primary inactive, rCAG binder inactive, mABHD4 FP 92 and ABHD4 confirm inactive.
For Cc1ccc(Nc2cc(C)c3c(O)cccc3n2)cc1C the results were HTRA1 inh inactive, PRMT1 FP inh inactive, TCR CD3 inh inactive, SIAE primary 18, rCAG binder inactive, mABHD4 FP 44 and ABHD4 confirm 51.
`O=C(NC1CCC1)c1ccc(C#Cc2cccc(F)c2)cn1` gave PRMT1 FP inh inactive, SIAE primary inactive, rCAG binder inactive and mABHD4 FP inactive.
For CCOC(=O)CC[C@H]1CC[C@]2(CCCN(Cc3ccccc3)C2)O1 the results were PRMT1 FP inh inactive, SIAE primary inactive, rCAG binder inactive and mABHD4 FP inactive.
O=C(Nc1cccc(C(F)(F)F)c1)O[C@@H]1CC[C@@]23CCCN2C(=O)CCC[C@H]3C1 was read as PRMT1 FP inh inactive, SIAE primary inactive and mABHD4 FP inactive.
`O=C(N[C@H](C(=O)N1CCC[C@H]1C(=O)NC1CCCC1)C1CCCCC1)C1CCCC1` gave PRMT1 FP inh inactive, TCR CD3 inh inactive, SIAE primary inactive, rCAG binder inactive and mABHD4 FP inactive.
`CC1=C(C(=O)NCc2ccco2)C2(CCC(C)CC2)OC1=O` (stereo not drawn) gave HTRA1 inh inactive, PRMT1 FP inh inactive, TCR CD3 inh inactive, SIAE primary inactive, rCAG binder inactive, mABHD4 FP 31 and ABHD4 confirm inactive.
`C[C@H](O)[C@@H]1CN2CCc3c([nH]c4c(-c5ccccc5)cccc34)[C@@H]2C[C@@H]1N(C)C(=S)NCCc1ccccc1` gave PRMT1 FP inh inactive, TCR CD3 inh inactive, SIAE primary inactive, rCAG binder inactive and mABHD4 FP inactive.
For COC/C=C/C1=CC2=CC(=O)C(C)(OC(=O)c3cnc4ccccc4n3)C(=O)C2=CN1Cc1ccccc1 (stereo not drawn) the results were HTRA1 inh inactive, PRMT1 FP inh inactive, TCR CD3 inh inactive, SIAE primary inactive, rCAG binder inactive, mABHD4 FP 34 and ABHD4 confirm inactive.
`Cc1ccc(S(=O)(=O)N2[C@@H](c3ccc(Br)cc3)C(C(=O)O)=CC[C@H]2c2ccc(C(C)C)cc2)cc1` gave HTRA1 inh inactive, PRMT1 FP inh inactive, TCR CD3 inh inactive, SIAE primary inactive, rCAG binder inactive and mABHD4 FP inactive.
`C=CCc1cccc(CNc2nc3ccccc3n2CC)c1O` gave HTRA1 inh inactive, PRMT1 FP inh inactive, TCR CD3 inh inactive, SIAE primary inactive, rCAG binder inactive and mABHD4 FP inactive.
`CN(Cc1ccccc1)S(=O)(=O)c1cccc(C(=O)OCc2ccc(Oc3ccccc3)cc2)c1` gave PRMT1 FP inh inactive, SIAE primary inactive, rCAG binder inactive and mABHD4 FP inactive.
